# Source: ChEMBL document CHEMBL3580617, “Discovery of Benzimidazole CYP11B2 Inhibitors with in Vivo Activity in Rhesus Monkeys” (ACS Med Chem Lett, 2015)
# Active and inactive are the calls of the source. No cut-off for these calls is given here.
# Key:
# Rhesus monkey [1] = assay: Reduction in aldosterone levels in low sodium diet fed rhesus monkey at 0.01 to 0.3 mg/kg, iv followed by 0.3 mg/kg ACTH dosing and measured 30 mins to 180 mins post ACTH administration by UPLC coupled with tandem mass spectrometry; assay type: functional, organism-based; settings: Macaca mulatta; 0.001 to 0.3 mg/kg; in the assay text read “0.001 to 0.3 mg/kg” for “0.01 to 0.3 mg/kg”
# Method in brief: (§1)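 Anesthetized rhesus monkeys were given i.v. doses from 0.001 to 0.3 mg/kg. Plasma aldosterone and 11-deoxycortisol were quantified by LC-MS at time points up to 180 min postdose, and AUCs were determined for each. Plasma drug was measured at 90 min postdose. Free (unbound) concentrations were calculated from the measured fraction unbound in rhesus plasma.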
# Aromatase = biological target: T1, Aromatase (Homo sapiens, UniProt P11511); assay: Inhibition of CYP19 (unknown origin) using MFC substrate incubated for 30 mins
# T1 sequence (P11511 whole entry): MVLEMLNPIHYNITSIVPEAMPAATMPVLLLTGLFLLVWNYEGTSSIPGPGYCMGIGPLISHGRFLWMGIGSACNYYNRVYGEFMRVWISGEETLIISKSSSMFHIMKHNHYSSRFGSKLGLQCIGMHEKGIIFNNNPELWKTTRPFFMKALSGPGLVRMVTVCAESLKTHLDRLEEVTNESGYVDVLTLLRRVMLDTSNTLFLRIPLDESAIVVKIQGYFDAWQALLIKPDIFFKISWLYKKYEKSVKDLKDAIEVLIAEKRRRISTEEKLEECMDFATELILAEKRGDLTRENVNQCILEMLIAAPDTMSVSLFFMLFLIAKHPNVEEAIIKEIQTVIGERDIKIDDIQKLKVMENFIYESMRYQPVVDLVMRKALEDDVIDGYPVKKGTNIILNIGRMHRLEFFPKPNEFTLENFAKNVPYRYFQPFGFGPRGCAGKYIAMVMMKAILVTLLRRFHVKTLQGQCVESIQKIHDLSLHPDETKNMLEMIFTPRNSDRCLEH
# [2] = (§2) Inhibition of rhesus monkey CYP11B2 expressed in V79 cells incubated for 1 hr before 11-deoxycorticosterone substrate addition by HTRF-based assay; assay type: cell-based, Macaca mulatta
# Rhesus monkey [3] = assay: In-vivo inhibition of CYP11B1 in low sodium diet fed rhesus monkey at free plasma concentration up to 27 nM dosed at 0.01 to 0.3 mg/kg, iv followed by 0.3 mg/kg ACTH dosing and measured 90 mins post ACTH administration by UPLC coupled with tandem mass spectrometry; assay type: functional, organism-based; settings: Macaca mulatta; method in brief: as §1
# Rhesus monkey [4] = assay: Reduction in aldosterone levels in low sodium diet fed rhesus monkey at 0.01 mg/kg, iv followed by 0.3 mg/kg ACTH dosing and measured 30 mins to 180 mins post ACTH administration by UPLC coupled with tandem mass spectrometry; assay type: functional, Macaca mulatta; method in brief: as §1
# [5] = biological target: T2, Cytochrome P450 11B2, mitochondrial (Homo sapiens, UniProt P19099); assay: Inhibition of human CYP11B2 expressed in V79 cells incubated for 1 hr before 11-deoxycorticosterone substrate addition by HTRF-based assay; assay type: cell-based
# T2 sequence (P19099 whole entry): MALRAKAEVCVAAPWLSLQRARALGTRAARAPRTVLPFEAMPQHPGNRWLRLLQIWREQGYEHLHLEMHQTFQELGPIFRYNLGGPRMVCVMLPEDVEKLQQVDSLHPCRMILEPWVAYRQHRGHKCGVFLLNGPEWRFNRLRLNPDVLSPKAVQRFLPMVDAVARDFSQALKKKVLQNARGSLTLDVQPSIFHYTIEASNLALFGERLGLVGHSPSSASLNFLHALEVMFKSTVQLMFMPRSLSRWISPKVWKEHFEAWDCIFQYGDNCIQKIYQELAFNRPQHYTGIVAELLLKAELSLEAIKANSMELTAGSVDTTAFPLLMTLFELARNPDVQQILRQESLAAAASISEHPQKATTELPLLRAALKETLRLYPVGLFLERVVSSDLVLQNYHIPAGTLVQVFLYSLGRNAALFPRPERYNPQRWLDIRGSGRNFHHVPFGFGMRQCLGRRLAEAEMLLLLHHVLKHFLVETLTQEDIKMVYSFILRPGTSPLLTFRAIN
# Method in brief: (§3)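 Human CYP11B2 and CYP11B1 inhibition was tested in cell-based assays. Selectivity was taken as the hCYP11B1 IC50 divided by the hCYP11B2 IC50.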
# V79 = assay: as §2; assay type: cell-based; settings: Macaca mulatta
# [6] = biological target: T3, Cytochrome P450 11B1, mitochondrial (Homo sapiens, UniProt P15538); assay: Inhibition of human CYP11B1 expressed in V79 cells incubated for 1 hr before 11-deoxycortisol substrate addition by HTRF-based assay; assay type: cell-based; method in brief: as §3
# T3 sequence (P15538 whole entry): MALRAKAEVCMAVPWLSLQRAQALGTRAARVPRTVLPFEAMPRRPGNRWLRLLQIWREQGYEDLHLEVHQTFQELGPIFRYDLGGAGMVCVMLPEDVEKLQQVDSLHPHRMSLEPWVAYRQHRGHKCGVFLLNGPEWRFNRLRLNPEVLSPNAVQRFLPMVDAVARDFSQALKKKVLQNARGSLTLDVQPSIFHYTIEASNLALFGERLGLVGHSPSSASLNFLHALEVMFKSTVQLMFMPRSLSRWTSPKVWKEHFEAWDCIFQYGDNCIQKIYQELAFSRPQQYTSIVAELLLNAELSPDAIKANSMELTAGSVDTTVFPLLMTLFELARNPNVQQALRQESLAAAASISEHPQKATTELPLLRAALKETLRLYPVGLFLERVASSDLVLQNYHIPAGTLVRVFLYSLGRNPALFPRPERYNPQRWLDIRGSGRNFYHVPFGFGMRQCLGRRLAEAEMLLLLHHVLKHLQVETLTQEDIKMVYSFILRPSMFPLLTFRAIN
# [7] = Half life in rhesus monkey at 1 mg/kg, po or 0.5 mg/kg, iv by LC-MS/MS method; assay type: ADME, organism-based, Macaca mulatta; settings: in vivo
# Homo sapiens = species: Homo sapiens; assay: Selectivity index, ratio of IC50 for CYP19 (unknown origin) to IC50 for human CYP11B2
# [8] = biological target: T4, Alpha-2B adrenergic receptor (Homo sapiens, UniProt P18089); assay: Inhibition of adrenergic alpha-2B receptor (unknown origin)
# T4 sequence (P18089 whole entry): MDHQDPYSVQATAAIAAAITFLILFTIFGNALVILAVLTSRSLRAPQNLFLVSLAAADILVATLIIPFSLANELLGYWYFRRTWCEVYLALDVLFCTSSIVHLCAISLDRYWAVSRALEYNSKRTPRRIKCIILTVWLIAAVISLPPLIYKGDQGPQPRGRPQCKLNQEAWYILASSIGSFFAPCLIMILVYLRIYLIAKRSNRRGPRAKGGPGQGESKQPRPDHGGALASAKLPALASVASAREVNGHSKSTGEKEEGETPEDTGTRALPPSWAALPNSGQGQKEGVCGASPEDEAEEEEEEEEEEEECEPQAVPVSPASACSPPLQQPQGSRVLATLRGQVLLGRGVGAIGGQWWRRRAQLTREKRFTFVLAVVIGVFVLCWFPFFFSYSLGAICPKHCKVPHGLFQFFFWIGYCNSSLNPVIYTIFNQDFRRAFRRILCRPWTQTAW
# Method in brief: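 Binding activity was profiled across a panel of 114 receptors, enzymes and ion channels, with an IC50 determined against any target that was hit.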
IC50 (Aromatase) [nM],IC50 [2] [nM],IC50 [5] [nM],IC50 [6] [nM],half-life [7] [h],Ratio IC50 (Homo sapiens),IC50 [8] [nM],Structure (SMILES),inhibition (Rhesus monkey [1]),inhibition (Rhesus monkey [3]),inhibition (INH) (Rhesus monkey [4]) [%],inhibition (V79)
1020,0.3,,,,,,CC(C)(O)c1cncc(-c2nc3ccc(F)cc3n2C2CC2)c1 [MSD-CYP11B2],Dose-dependent effect,inactive,62,
4510,,4.7,435,7.4,500,2490,Fc1cncc(-c2nc3cc(F)c(F)cc3n2C2CC2)c1,,,,Active
